Experimental data reported in article PMC3616288 (The EMBO Journal, 2013).

Legend:
β′‐COP = target: T1, β′‐COP (Saccharomyces cerevisiae, UniProt P41811); experiment: Isothermal calorimetry; type: binding, S. cerevisiae; details: ITC; relative to TFKKTN (yWbp1) peptide
T1 sequence (P41811 1-814): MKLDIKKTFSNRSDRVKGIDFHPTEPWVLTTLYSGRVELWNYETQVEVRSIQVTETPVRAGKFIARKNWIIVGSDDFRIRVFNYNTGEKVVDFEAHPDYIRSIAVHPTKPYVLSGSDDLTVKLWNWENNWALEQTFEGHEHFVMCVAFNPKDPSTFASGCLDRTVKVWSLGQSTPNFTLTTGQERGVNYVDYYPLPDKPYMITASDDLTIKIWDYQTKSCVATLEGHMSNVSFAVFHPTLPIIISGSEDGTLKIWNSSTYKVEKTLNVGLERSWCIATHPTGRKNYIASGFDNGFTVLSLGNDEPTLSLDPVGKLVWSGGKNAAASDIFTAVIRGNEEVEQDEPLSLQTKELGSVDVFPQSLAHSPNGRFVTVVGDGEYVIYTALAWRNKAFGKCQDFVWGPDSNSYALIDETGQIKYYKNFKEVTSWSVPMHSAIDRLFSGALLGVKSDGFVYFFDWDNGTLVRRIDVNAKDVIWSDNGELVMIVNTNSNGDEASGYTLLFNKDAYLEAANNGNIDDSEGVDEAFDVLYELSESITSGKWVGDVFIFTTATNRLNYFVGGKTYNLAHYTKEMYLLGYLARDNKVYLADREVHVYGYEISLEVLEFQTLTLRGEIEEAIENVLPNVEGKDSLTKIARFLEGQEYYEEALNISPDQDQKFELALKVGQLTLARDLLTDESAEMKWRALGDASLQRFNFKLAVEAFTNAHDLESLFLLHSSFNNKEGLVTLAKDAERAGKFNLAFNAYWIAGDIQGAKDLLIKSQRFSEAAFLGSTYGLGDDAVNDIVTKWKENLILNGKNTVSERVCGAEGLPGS
T1 sequence (P53622 642-818 partner limits assumed): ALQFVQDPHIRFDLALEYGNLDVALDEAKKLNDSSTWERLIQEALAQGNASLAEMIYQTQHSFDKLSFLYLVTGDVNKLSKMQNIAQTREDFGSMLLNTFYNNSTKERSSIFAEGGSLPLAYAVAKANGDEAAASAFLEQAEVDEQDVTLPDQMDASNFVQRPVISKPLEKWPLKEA
Method in brief: (§1)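 Synthetic peptides and protein were dialysed overnight into the same 20 mM Tris–HCl pH 7.5, 150 mM NaCl. α-COP target: quintuple-mutant S. pombe α-COP(1–327), His-Smt3-tagged, E. coli-expressed, tag cleaved. β′-COP target: S. cerevisiae β′-COP(1–814)/α-COP C-terminal fragment dimer from Hi-5 insect cells. Ratios are taken from the Kd values.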

α‐COP = target: T2, α‐COP (Schizosaccharomyces pombe, UniProt Q96WV5, F197K/I192K/L181K/L185K/L196K); experiment: Isothermal calorimetry; type: binding, S. pombe; details: from ITC Kd values for α‐COP and β′‐COP
T2 sequence (Q96WV5 1-327 L181K/L185K/I192K/L196K/F197K): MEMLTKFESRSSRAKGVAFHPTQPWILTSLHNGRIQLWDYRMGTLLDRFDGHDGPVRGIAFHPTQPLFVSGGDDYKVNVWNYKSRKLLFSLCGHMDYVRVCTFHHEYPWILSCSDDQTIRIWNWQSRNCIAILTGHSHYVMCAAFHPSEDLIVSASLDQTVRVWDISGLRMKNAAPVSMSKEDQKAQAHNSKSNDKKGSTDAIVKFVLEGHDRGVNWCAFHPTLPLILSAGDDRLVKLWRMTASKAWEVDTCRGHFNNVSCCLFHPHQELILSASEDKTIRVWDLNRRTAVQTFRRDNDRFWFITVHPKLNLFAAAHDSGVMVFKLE
Method in brief: as §1

[1] = target: S. cerevisiae β′-COP(1–814)/α-COP(642–818) dimer (S. cerevisiae) (UniProt P41811); experiment: ITC
[2] = target: T3, S. cerevisiae β′-COP(1–814)/α-COP(642–818) dimer (S. cerevisiae, UniProt P41811 1-814; P53622 642-818); experiment: pull-down
T3 sequence (looked up) 1: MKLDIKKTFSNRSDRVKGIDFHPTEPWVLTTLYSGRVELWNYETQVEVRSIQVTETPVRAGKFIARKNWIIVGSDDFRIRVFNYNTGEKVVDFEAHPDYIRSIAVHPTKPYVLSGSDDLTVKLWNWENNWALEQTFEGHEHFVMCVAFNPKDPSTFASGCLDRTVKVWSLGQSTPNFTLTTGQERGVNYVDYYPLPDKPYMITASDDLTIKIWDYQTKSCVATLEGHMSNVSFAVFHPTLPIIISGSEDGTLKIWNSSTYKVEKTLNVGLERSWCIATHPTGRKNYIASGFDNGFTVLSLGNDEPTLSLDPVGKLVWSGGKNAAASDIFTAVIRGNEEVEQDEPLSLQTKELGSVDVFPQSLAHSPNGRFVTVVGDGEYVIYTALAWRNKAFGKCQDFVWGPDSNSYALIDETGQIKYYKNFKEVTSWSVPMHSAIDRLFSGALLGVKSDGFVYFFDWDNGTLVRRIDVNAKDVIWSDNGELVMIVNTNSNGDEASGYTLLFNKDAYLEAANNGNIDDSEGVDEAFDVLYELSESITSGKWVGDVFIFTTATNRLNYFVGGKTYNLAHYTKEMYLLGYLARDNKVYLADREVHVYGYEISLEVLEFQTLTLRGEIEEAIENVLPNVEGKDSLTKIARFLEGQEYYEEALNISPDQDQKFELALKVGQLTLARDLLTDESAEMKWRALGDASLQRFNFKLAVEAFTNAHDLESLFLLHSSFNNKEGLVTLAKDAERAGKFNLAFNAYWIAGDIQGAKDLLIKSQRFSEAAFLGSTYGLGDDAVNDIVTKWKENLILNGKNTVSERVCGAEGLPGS
T3 sequence (looked up) 2: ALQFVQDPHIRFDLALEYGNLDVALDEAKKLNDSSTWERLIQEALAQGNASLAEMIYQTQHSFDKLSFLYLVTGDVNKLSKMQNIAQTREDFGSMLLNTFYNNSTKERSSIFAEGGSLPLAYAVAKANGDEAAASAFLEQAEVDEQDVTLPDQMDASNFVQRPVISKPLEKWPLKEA

[3] = target: T4, S. cerevisiae α-COP(1–818)/β′-COP(651–814) dimer (S. cerevisiae, UniProt P53622 1-818; P41811 651-814); experiment: pull-down
T4 sequence (looked up) 1: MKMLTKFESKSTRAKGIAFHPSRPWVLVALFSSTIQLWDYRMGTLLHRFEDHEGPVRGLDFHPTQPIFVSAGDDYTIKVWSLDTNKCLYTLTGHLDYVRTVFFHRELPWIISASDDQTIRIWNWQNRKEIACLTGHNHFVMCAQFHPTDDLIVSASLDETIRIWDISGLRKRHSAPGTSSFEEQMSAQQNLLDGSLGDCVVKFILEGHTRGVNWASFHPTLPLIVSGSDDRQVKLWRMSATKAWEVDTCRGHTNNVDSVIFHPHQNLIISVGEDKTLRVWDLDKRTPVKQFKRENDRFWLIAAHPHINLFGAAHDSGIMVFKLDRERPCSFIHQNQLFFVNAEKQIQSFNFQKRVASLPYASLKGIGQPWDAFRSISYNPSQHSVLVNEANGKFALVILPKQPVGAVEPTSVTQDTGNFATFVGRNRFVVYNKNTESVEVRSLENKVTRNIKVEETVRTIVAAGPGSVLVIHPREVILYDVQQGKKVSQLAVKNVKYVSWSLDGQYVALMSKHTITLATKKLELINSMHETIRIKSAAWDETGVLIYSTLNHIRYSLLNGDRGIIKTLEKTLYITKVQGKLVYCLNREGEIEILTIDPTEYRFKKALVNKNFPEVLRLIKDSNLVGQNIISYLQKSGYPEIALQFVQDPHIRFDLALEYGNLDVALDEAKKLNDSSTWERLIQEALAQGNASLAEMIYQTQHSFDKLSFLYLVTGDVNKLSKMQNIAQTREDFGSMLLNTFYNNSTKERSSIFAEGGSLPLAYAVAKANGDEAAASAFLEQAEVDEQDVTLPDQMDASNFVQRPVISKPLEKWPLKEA
T4 sequence (looked up) 2: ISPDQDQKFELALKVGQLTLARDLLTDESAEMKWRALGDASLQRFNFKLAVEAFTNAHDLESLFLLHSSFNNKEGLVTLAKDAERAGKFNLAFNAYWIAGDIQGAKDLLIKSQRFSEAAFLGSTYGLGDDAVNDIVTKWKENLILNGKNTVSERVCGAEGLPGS

[4] = target: T3, S. cerevisiae …; experiment: ITC
[5] = target: T5, S. cerevisiae β′-COP N-terminal β-propeller domain (residues 1–301) (S. cerevisiae, UniProt P41811 1-301); experiment: crystal structure
T5 sequence (looked up): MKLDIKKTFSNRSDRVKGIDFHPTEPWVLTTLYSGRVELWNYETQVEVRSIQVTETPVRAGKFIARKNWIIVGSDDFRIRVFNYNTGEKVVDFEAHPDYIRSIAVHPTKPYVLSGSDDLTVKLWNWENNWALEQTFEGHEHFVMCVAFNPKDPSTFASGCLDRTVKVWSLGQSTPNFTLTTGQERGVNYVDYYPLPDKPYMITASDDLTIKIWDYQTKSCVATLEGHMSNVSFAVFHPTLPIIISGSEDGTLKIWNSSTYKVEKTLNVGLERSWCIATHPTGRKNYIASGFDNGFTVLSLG

Molecule: TFKKSN
- binds more tightly than KKTN to β′‐COP by a factor (β′‐COP): 1.8 fold
- ratio of affinities of α‐COP and β′‐COP: factor by which the motif favours α‐COP (α‐COP): 2.2

Molecule: yeast Wbp1 variant peptide TFKKSN
- fold tighter binding than KKTN [1]: 1.8 fold

Molecule: KYKSRRSFIDEKKMP (domain or fragment, adenovirus, UniProt P68978 145-159, looked up) [GST fused to the cytoplasmic region of adenoviral E19 protein (KKxx motif)]
- binding result [2]: binds
- binding result [3]: binds

Molecule: RIRQEIIKTKLL (domain or fragment, yeast, UniProt P43555 434-445, looked up) [GST fused to the cytoplasmic region of Emp47p (KxKxx motif)]
- binding result [2]: binds
- binding result [3]: binds

Molecule: IKTKLL [Emp47p peptide IKTKLL]
- Kd [4]: 22.5 µM

Molecule: EKEKSD [human Wbp1 (OST48) peptide EKEKSD]
- Kd [4]: 3.4 µM

Molecule: RRSFIDEKKMP [adenoviral E19 protein peptide RRSFIDEKKMP]
- Kd [4]: 49 µM

Molecule: FEAKKLV [p25 peptide FEAKKLV]
- Kd [4]: 27.7 µM

Molecule: TFKKTN [yeast Wbp1 peptide TFKKTN]
- Kd [4]: 171 µM

Molecule: PEKPHSD [Insig-1 peptide PEKPHSD]
- binding result [4]: binds
- binding result [5]: binds

Molecule: AEKSHQE [Insig-2 peptide AEKSHQE]
- binding result [4]: binds
- binding result [5]: binds

Molecule: GARKLD [Scyl1 peptide GARKLD]
- Kd [4]: 20.4 µM

Molecule: FEKVHVQ [porcine epidemic diarrhoea virus spike protein peptide FEKVHVQ]
- binding result [5]: binds

Molecule: RHLKSFFEAKKLV (domain or fragment, UniProt Q9BVK6 223-235, looked up) [GST fused to the cytoplasmic region of p25 (KKxx motif)]
- binding result [2]: binds
- binding result [3]: binds
